Source: ChEMBL document CHEMBL1811780, “Could LogP be a principal determinant of biological activity in 18-crown-6 ethers? Synthesis of biologically active adamantane-substituted diaza-crowns” (Eur J Med Chem, 2011)
Activity calls are given as the source filed them. The rule behind the calls is not given here.

What was measured:
[1] = tested on: MCF7; assay: Antiproliferative activity against human MCF7 cells after 72 hrs by MTT assay; assay type: functional; conditions: MCF7, 72 h
In short: (§1)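 Adherent monolayers grown in DMEM with 10% FBS, 2 mM L-glutamine, penicillin and streptomycin at 37 °C, 5% CO2. Cells seeded on day 0, then given five 10-fold dilutions (10^-8 to 10^-4 mol/L), DMSO at most 0.25%, for 72 h. MTT read at 570 nm. GI50 from linear regression of percentage growth around 50%. Quadruplicate points; mean of three experiments.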

[2] = tested on: Bacillus subtilis; assay: Antibacterial activity against Bacillus subtilis after 70 mins; assay type: functional, organism-based
[3] = tested on: NCI-H460; assay: Antiproliferative activity against human H460 cells after 72 hrs by MTT assay; assay type: functional; conditions: NCI-H460, 72 h; in short: as §1
[4] = tested on: SW-620; assay: Antiproliferative activity against human SW620 cells after 72 hrs by MTT assay; assay type: functional; conditions: SW-620, 72 h; in short: as §1
[5] = tested on: MIA PaCa-2; assay: Antiproliferative activity against human MIAPaCa2 cells after 72 hrs by MTT assay; assay type: functional; conditions: MIA PaCa-2, 72 h; in short: as §1
[6] = tested on: HeLa; assay: Antiproliferative activity against human HeLa cells after 72 hrs by MTT assay; assay type: functional; in short: as §1
[7] = tested on: HCT-116; assay: Antiproliferative activity against human HCT116 cells after 72 hrs by MTT assay; assay type: functional; conditions: HCT-116, 72 h; in short: as §1
[8] = tested on: MOLT-4; assay: Antiproliferative activity against human MOLT4 cells after 72 hrs by MTT assay; assay type: functional; conditions: MOLT-4, 72 h
In short: as §1, with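 “MOLT-4” for “Adherent monolayers”, “suspension in RPMI” for “DMEM”, “Treated with” for “Cells seeded on day 0, then given”, “by” for “from”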

[9] = tested on: Escherichia coli; assay: Antibacterial activity against Escherichia coli assessed as growth inhibition at 10^-4 M after 105 mins; assay type: functional; conditions: 1.75 h, read-out: GI
In short: (§2)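 E. coli grown in LB at 37 °C with shaking to OD600 ≈0.1. Culture split into untreated control and four treated aliquots at 10^-4, 10^-5, 10^-6 and 10^-7 M. Grown 105 min (about three mass doublings) at 37 °C. Dilutions in phosphate buffer plated on LB, incubated overnight at 37 °C, CFU counted. % growth inhibition and GI50 derived as for tumour cells. Quadruplicate, at least two experiments.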

[10] = tested on: SW-620; assay: Cell cycle arrest in human SW620 cells assessed as G1 phase delay at 5 uM after 24 to 48 hrs using propidium iodide staining by flow cytometry; assay type: functional, cell-based
In short: (§3)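 2×10^5 SW 620 cells per well were treated 24 h after seeding, for 24 or 48 h. Attached and floating cells were pooled, fixed in 70% ethanol, then stained with 1 µg/ml PI plus RNase A. 20000 events were acquired by flow cytometry. Phase percentages came from DNA histograms; subG1 is given as a percentage of all counts.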

[11] = tested on: SW-620; assay: Cell cycle arrest in human SW620 cells assessed as S phase reduction at 5 uM after 24 to 48 hrs using propidium iodide staining by flow cytometry; assay type: functional, cell-based; in short: as §3
[12] = tested on: Escherichia coli; assay: Antibacterial activity against Escherichia coli after 105 mins; assay type: functional; conditions: 1.75 h; in short: as §2
[13] = tested on: SW-620; assay: Cell cycle arrest in human SW620 cells assessed as S phase reduction at 10 uM after 24 to 48 hrs using propidium iodide staining by flow cytometry; assay type: functional, cell-based; in short: as §3
[14] = tested on: SW-620; assay: Cell cycle arrest in human SW620 cells assessed as G1 phase delay at 10 uM after 24 to 48 hrs using propidium iodide staining by flow cytometry; assay type: functional, cell-based; in short: as §3
[15] = tested on: SW-620; assay: Cell cycle arrest in human SW620 cells assessed as accumulation in subG1 phase at 10 uM after 24 to 48 hrs using propidium iodide staining by flow cytometry; assay type: functional, cell-based; in short: as §3

SMILES	GI50 [1]	IC50 [2]	GI50 [3]	GI50 [4]	inhibition of growth at 100 µM [9]	further results
C1COCCOCCNCCOCCOCCN1	> 100 µM	1580 µM	> 100 µM	> 100 µM		GI50 [5]: > 100 µM; GI50 [6]: > 100 µM; GI50 [7]: > 100 µM; GI50 [8]: > 100 µM
O=C(CC12CC3CC(CC(C3)C1)C2)N1CCOCCOCCOCCOCCOCC1	> 100 µM		> 100 µM	> 100 µM	< 15%	GI50 [5]: > 100 µM; GI50 [6]: > 100 µM
C1CCC2OCCOCCOC3CCCCC3OCCOCCOC2C1 (configuration not stated) [ICOSAHYDRODIBENZO[B,K][1,4,7,10,13,16]HEXAOXACYCLOOCTADECINE]		166 µM			< 15%	
c1ccc2c(c1)OCCOCCOc1ccccc1OCCOCCO2		380 µM			< 15%	
C1COCCN(CC23CC4CC(CC(C4)C2)C3)CCOCCOCCN(CC23CC4CC(CC(C4)C2)C3)CCO1	21 µM	25.1 µM	18 µM	19 µM	< 15%	
O=C(CCC12CC3CC(CC(C3)C1)C2)N1CCOCCOCCN(C(=O)CCC23CC4CC(CC(C4)C2)C3)CCOCCOCC1	2 µM	129 µM	11 µM	19 µM	< 15%	GI50 [7]: 6 µM; GI50 [8]: 3 µM
CC(C)(C)C1CCC2OCCOCCOC3CC(C(C)(C)C)CCC3OCCOCCOC2C1 (configuration not stated)		1.32 µM			< 15%	
C(CN1CCOCCOCCN(CCCC23CC4CC(CC(C4)C2)C3)CCOCCOCC1)CC12CC3CC(CC(C3)C1)C2	2 µM	17 µM	1 µM	1 µM	26%	Activity [10]: Active; Activity [11]: Active; GI50 [12]: 1000 µM; Activity [13]: Active; Activity [14]: Active; GI50 [7]: 0.4 µM; Activity [15]: Active; GI50 [8]: 1 µM
COC(=O)[C@@H](NC(=O)CN1CCOCCOCCN(CC(=O)N[C@@H](C(=O)OC)c2ccccc2)CCOCCOCC1)c1ccccc1		380 µM			< 15%	
C1COCCOCC23CC4CC(C2)CC(COCCOCCO1)(C4)O3	> 100 µM	1580 µM	> 100 µM	> 100 µM		GI50 [5]: > 100 µM; GI50 [6]: > 100 µM
C1COCCOCCOCCOCCOCCN1	> 100 µM	1580 µM	> 100 µM	> 100 µM		
